Arbovirus anti = arbovirus infection inhibition | inhibition, % at 10 µM | 0.37% of 200,000 active | arbovirus infection cell-based antiviral screen | AID 1251; in the data active = inhibition above about 30%
Yeast growth inh = yeast BB579 growth reduction in restrictive medium. S. cerevisiae BB579 growth, OD615, 48 h. inhibition, % at 10 µM. 0.51% of 140,000 active. AID 804;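 active = inhibition above a set limit, 3 SD over the mean compound inhibition, cut at about 44% in these data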
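Detection: OD615 turbidity measurement; Material: Saccharomyces cerevisiae DeaD strain BB579, replicative lifespan model yeast; Timing: 48 h exposure, 30 °C; Doses: single 10 µM dose; Medium: CSMM-D restrictive synthetic medium containing dextrose (glucose); Controls: amphotericin B at 10 µg/mL as positive control.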
Yeast life ext = extends the lifespan of yeast | 0.68% of 130,000 active | S. cerevisiae growth with nicotinamide, OD615; deaD strain in restrictive glucose medium | AID 775 | inhibition of the nicotinamide effect, % at 10 µM;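 active = inhibition above a set limit, placed 3 SD over the median of all compounds, cut at about 26% in these data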;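 note: 0% = nicotinamide-treated wells and 100% = cells grown without nicotinamide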
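Assay system: engineered S. cerevisiae DeaD replicative-lifespan strain, galactose-grown log-phase cells; Buffer or medium: CSMM-D glucose medium, restrictive; Probe or stimulus: nicotinamide 1.5 mM; Compound: single dose 10 µM compound, 0.25% DMSO; Schedule: 4 h preincubation then 48 h treatment at 30 °C; Technique: OD615 measurement.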
Measles CPE = protection of cells from measles virus; Measles virus-infected cells, CPE protection, absorbance; 1.5% of 140,000 active; protection (pct of control), % at 4 µM; in the data active = protection mostly above about 24%, no sharp cut-off; inactive = mostly below about 26%
Rad51 HR inh = blocks human Rad51 in homologous recombination; Q06609; hRad51 DNA strand exchange, fluorescence dequenching; inhibition, % at 10 µM; 0.085% of 200,000 active; AID 1385;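 active = inhibition above 40% at the single screening dose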;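 note: 0% = DMSO control wells and 100% = blanks with heterologous ssDNA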
Target sequence (Q06609 whole entry, looked up): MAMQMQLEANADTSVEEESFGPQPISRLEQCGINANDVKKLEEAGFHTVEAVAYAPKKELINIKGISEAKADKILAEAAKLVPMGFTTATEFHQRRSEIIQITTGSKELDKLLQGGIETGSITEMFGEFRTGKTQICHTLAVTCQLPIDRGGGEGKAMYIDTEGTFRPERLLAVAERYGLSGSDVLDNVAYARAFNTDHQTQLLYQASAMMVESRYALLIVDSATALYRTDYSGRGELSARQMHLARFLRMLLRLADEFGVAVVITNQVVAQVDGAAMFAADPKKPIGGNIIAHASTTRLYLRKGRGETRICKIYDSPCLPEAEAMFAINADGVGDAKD
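Material: Human Rad51 nucleoprotein filaments preassembled on unlabelled ssDNA | Also added: Labelled 47-mer dsDNA for strand exchange | Dosing: Single dose, 10 µM final compound | Schedule: 30-min compound preincubation and 15-min exchange, both room temperature | Technique: Fluorescence dequenching at 485/520 nm | Measure: Percent inhibition relative to plate controls and blanks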
Efa HMGR inh = inhibitors of class II HMG-CoA reductase from Enterococcus faecalis; inhibition, % at 10 µM; 0.41% of 190,000 active; purified E. faecalis HMGR, NADPH absorbance 340 nm kinetic;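 active = inhibition above a set limit, the median over all tested compounds plus 3 SD, cut at about 9.5% in these data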;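 note: enzyme runs in reverse so mevalonate oxidation gives rising NADPH absorbance; 0% = complete reaction with DMSO and 100% = background rate lacking mevalonate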
Numbers without * were called inactive; · = no result given. The list is not random: actives were taken first. Their share in the collection is about 2.4%.

SMILES | Arbovirus anti | Yeast growth inh | Yeast life ext | Measles CPE | Rad51 HR inh | Efa HMGR inh
COc1ccc(CNC(=O)C/C(C)=N/NC(=O)COc2ccc(C)cc2Br)cc1 | -18 | · | · | · | · | -3
COc1ccc(C(=O)NNC(=O)OC(C)(C)C)cc1 | · | · | · | · | -4 | ·
NC(=O)c1ccc(-n2nnnc2SCc2ccccc2)cc1 | 1 | -20 | -12 | 5 | -2 | -6
O=c1[nH][nH]cc1C=Nc1ccccc1O | 5 | 50* | -14 | 2 | -2 | -3
CC(=O)Nc1ccc2c(c1)OCCO2 | 8 | -27 | -24 | 3 | 6 | 16*
CC(=O)c1c(C(C)=O)c(C)n(NC(=O)c2ccccc2O)c1C | -1 | -10 | -4 | 16 | -4 | 1
CC(=O)Nc1ccc(N2CCc3c(C)c(C#N)c4nc5ccccc5n4c32)cc1 | -7 | -11 | 4 | 8 | -10 | 3
O=c1[nH]c(CSc2nnc(-c3ccccc3)n2-c2ccccc2)nc2ccccc12 | 4 | 6 | -3 | 28* | · | -2
Cn1nnc2cc(C(=O)Nc3ccc4ccccc4c3)ccc21 | -4 | · | · | · | -4 | 13*
Cc1[nH]n(-c2ccccc2)c(=O)c1C1(C(F)(F)F)C(=O)N(c2ccc(F)cc2)C2=C1C(=O)CC(C)(C)C2 (configuration not stated) | -14 | -8 | -3 | 7 | 0 | -2
O=C(Nc1cccc2ccccc12)c1ccc(OC(=S)N2CCOCC2)cc1 | -6 | -15 | -6 | 109* | · | -4
Cc1[nH]nc2c1C(CCc1ccccc1)C(C#N)=C(N)O2 (configuration not stated) | -4 | -44 | · | 13 | 2 | 27*
Cn1c(N2CCOCC2)c(/C=N/O)c2ccccc21 | 8 | · | · | · | -4 | -2
O=C(CSc1nnc(NC(=O)c2ccc(S(=O)(=O)N3CCOCC3)cc2)s1)Nc1ccccc1C(F)(F)F | 0 | -7 | 3 | 4 | 0 | -4
COc1ccc(C2CC2C(C)=O)cc1 (configuration not stated) | 6 | · | · | · | -150 | -1
O=C(CCCCn1c(=O)c2ccccc2n(CC(=O)NC2CCCC2)c1=O)NC1CCCC1 | 0 | -21 | 1 | 88* | -12 | -2
COc1ccc(C(=O)Cn2nnc(-c3ccccc3NC(=O)C3CCCCC3)n2)cc1 | 3 | -17 | -5 | 32* | -4 | -1
Cc1cc(C)nc(NS(=O)(=O)c2ccc(N/C=C/C(=O)c3ccc(Cl)c(Cl)c3)cc2)n1 | -17 | -9 | 2 | 44* | -7 | 3
OC(Cc1nc2ccccc2[nH]1)c1ccccc1Cl (configuration not stated) | 8 | 8 | -4 | 51* | -6 | -6
CCOc1c(Nc2ccc(C(C)C)cc2)c(=O)c1=O | · | · | · | · | -5 | ·
COc1ccc(Oc2c(C)oc3c(CN4CCOCC4)c(O)ccc3c2=O)cc1 | 9 | -10 | -12 | 34* | 2 | -7
CCc1ccc(C(=O)COC(=O)C(Cc2ccccc2)NC(=O)c2ccc(Cl)cc2)cc1 (configuration not stated) | -2 | -59 | -18 | 45* | -7 | -4
O=C(O)/C=C/C(=O)Nc1ccc2nccnc2c1 | 2 | · | · | · | 0 | 0
O=C1c2ccccc2NC(c2cnc3ccccc3n2)N1O (configuration not stated) | 4 | -43 | 57* | 22 | 6 | -3
CCOC(=O)c1c(NC(=O)Cc2cccs2)sc2c1CCCC2 | -2 | -29 | -13 | 18 | 1 | -10
SMILES | Arbovirus anti | Yeast growth inh | Yeast life ext | Measles CPE | Rad51 HR inh | Efa HMGR inh
Cc1ccc(S(=O)(=O)N(CC(=O)N2CCOCC2)C2CCCCC2)cc1 | 11 | -9 | -12 | 17* | 2 | -5
CC(Sc1nnc(C(F)(F)F)n1C)C(=O)NC(N)=O (configuration not stated) | 6 | -35 | 0 | 60* | -2 | -3
CCOc1ccc(CNC(=O)c2cc3oc4ccccc4c3n2C)cc1 | 2 | 6 | -11 | 89* | -5 | -4
COC1=C/C(=C/c2c(N)n3nc(-c4ccc(C)cc4)sc3nc2=O)C=CC1=O | 32* | · | · | · | -124 | 0
Cc1ccc(N=Cc2c(O)ccc3ccccc23)cc1F | 12 | 5 | 36* | 9 | -171 | -2
COc1ccc(C2C(C(=O)N3CCCCC3)CC(=O)N2c2ccc(OC)cc2)cc1 (configuration not stated) | 3 | -7 | -8 | 7 | -1 | -3
COc1ccc(-c2nnc3c4ccccc4c(C)nn23)cc1 | -4 | 49* | -5 | 4 | 4 | 2
COc1ccc(OC)c(CC(NC(C)=O)C(=O)NC2CCN(c3cc(C)nc4ncnn34)CC2)c1 (configuration not stated) | 3 | · | · | · | 2 | 9.7*
CCOC(=O)CSc1nnc(-c2ccc(Cl)cc2Cl)o1 | -4 | -35 | -19 | 42* | -9 | -2
CC1(C)CC(=O)C=C(N=CC2=C(O)CC(C)(C)CC2=O)C1 | 1 | -5 | -1 | 52* | -8 | -7
CCC1=NN2C(=N)/C(=C\c3ccc(SCc4ccco4)o3)C(=O)N=C2S1 | 62* | -37 | -8 | 4 | -83 | 1
O=C(COC(=O)c1ccc(N2CCOCC2)c([N+](=O)[O-])c1)Nc1ccc2c(c1)OCO2 | 1 | -21 | -1 | 5 | · | -3
COC(=O)c1ccccc1N1C(=O)C2C(C1=O)C1C=CC2C12CC2 (configuration not stated) | 7 | -24 | -1 | 10 | -17 | -4
CCCCN(C)C1=CC2=CC(=C(C#N)C#N)CCC2CC1 (configuration not stated) | -5 | -43 | -1 | 35 | · | -1
O=Cc1ccc(OC2OCCOC2Oc2ccc(C=O)cc2)cc1 (configuration not stated) | 1 | -21 | 0 | 6 | 12 | 4
COC(=O)C1=C[C@@H](C(=O)OC)[C@@H]2C3=C(C(=O)C2(C)C)[C@H](C)n2c(=O)n(-c4ccccc4)c(=O)n2[C@@H]3C1 | · | · | · | · | 4 | ·
O=C(CSc1ccccc1)Nc1ccc(-c2nc3ccccc3[nH]2)cc1 | -2 | -10 | 3 | 5 | 2 | -2
COc1ccc(S(=O)(=O)Nc2ccc(NC(C)=O)cc2)cc1[N+](=O)[O-] | 0 | · | · | · | 14 | -5
Cc1nnc(SC/C=C/c2ccccc2)n(N)c1=O | 10 | · | · | · | 14 | 9.8*
NC(=O)c1ccsc1NC(=O)CSc1ccccc1F | -5 | -30 | -12 | 12 | 1 | 1
Cc1ccc(S(=O)(=O)N2CCOCC2)cc1NC(=O)CN1CCC(Cc2ccccc2)CC1 | 3 | · | · | · | · | 1
O=C(Nc1cccc(C(=O)N2CCOCC2)c1)c1cncc(Br)c1 | 7 | 1 | -9 | 38* | 4 | -5
Cn1cc(CN2CCC(CO)CC2)c(-c2ccc(Oc3ccccc3)cc2)n1 | -28 | · | · | · | 10 | -1
CCOC(=O)c1nn(-c2cccc(Cl)c2)c2nc(Nc3ccccc3)cc(=O)n12 | 34* | -33 | -2 | 10 | 8 | 1
CCOC1(C(F)(F)F)NC(=O)N(Cc2ccc(OC)cc2)C1=O (configuration not stated) | 3 | -6 | -1 | 34* | -32 | 0
CCC(=C(c1ccc(OC)cc1)c1ccc(OC)cc1)c1cn(CC(O)CN2CCN(C)CC2)c2ccccc12 (configuration not stated) | -36 | 95* | -18 | 19 | · | 2
